In ChEMBL document CHEMBL1148785, “Second generation tetrahydroquinoline-based protein farnesyltransferase inhibitors as antimalarials” (J Med Chem, 2007):
pEC50, pIC50: −log10 of the molar value.

Experiments:
Plasmodium falciparum [1] = test: Antimalarial activity against Plasmodium falciparum 3D7; type: functional; conditions: read-out: ED50 (the source's name)
Method in brief: (§1)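 Asynchronous culture in type A+ erythrocytes at 0.5% parasitemia and 0.5% hematocrit, grown in RPMI-1640 with 20% heat-inactivated human A+ plasma. Compound was serially diluted from a top final 5 µM, with DMSO vehicle as 100% growth. Plates ran 48 h at 37 °C under 5% CO2/5% O2/90% N2, then [3H]-hypoxanthine (0.3 µCi) for 24 h. Filter-harvested counts were corrected for the uninfected-RBC background. ED50 by linear regression; duplicates averaged.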

Plasmodium falciparum [2] = test: Antimalarial activity against Plasmodium falciparum K1; type: functional; conditions: read-out: ED50 (the source's name); method in brief: as §1
[3] = Inhibition of Plasmodium falciparum protein farnesyltransferase by scintillation proximity assay
Plasmodium falciparum [4] = test: Inhibition of Plasmodium falciparum protein farnesyltransferase at 50 nM by scintillation proximity assay
Plasmodium falciparum [5] = test: Inhibition of Plasmodium falciparum protein farnesyltransferase at 5 nM by scintillation proximity assay
Plasmodium falciparum [6] = test: Inhibition of Plasmodium falciparum protein farnesyltransferase at 0.5 nM by scintillation proximity assay
[7] = target: Protein farnesyltransferase (Rattus norvegicus); test: Inhibition of protein farnesyltransferase

pEC50 (Plasmodium falciparum [1]; Plasmodium falciparum, 3D7)	pEC50 (Plasmodium falciparum [2]; Plasmodium falciparum, K1)	pIC50 [3]	inhibition (Plasmodium falciparum [4]) [%]	inhibition (Plasmodium falciparum [5]) [%]	inhibition (Plasmodium falciparum [6]) [%]	pIC50 [7]	Structure (SMILES)	pEC50 (Plasmodium falciparum [1])	pEC50 (Plasmodium falciparum [2])
< 5.30	< 5.30	< 7.30					Cc1cc(C(=O)N(CC(=O)OC(C)(C)C)C2Cc3cc(C#N)ccc3N(Cc3cncn3C)C2)no1 (stereo unspecified)		
7.92	8.70	9.40	99				Cn1cnc(S(=O)(=O)N(Cc2ccsc2)C2Cc3cc(C#N)ccc3N(Cc3cncn3C)C2)c1 (stereo unspecified)		
7.74	7.89	9.22	98	24	91		CC(C)C(=O)N1CCC(CN(C2Cc3cc(C#N)ccc3N(Cc3cncn3C)C2)S(=O)(=O)c2ccccn2)CC1 (stereo unspecified)		
< 5.30	< 5.30	6.10	15	14	10		Cn1cncc1CN1CC(N(CC(=O)NC(C)(C)C)S(=O)(=O)c2c[nH]cn2)Cc2cc(C#N)ccc21 (stereo unspecified)		
6.34	5.77	6.05	26	0	7		Cn1cncc1CN1CC(N(CC2CCN(C(=O)c3ccc(Cl)cc3)CC2)S(=O)(=O)c2ccccn2)Cc2cc(C#N)ccc21 (stereo unspecified)		
6.82	6.48	8.15	94	20	63	7.80	Cn1cncc1CN1CC(N(CC2CCN(C(=O)c3ccccc3)CC2)S(=O)(=O)c2ccccn2)Cc2cc(C#N)ccc21 (stereo unspecified)		
6.60	6.89	9.05					Cn1cnc(S(=O)(=O)N(CCCCC(=O)NCCN)C2Cc3cc(C#N)ccc3N(Cc3cncn3C)C2)c1 (stereo unspecified)		
7.29	7.00		100	93	4	8.42	Cn1cncc1CN1CC(N(Cc2ccccn2)S(=O)(=O)c2ccccn2)Cc2cc(C#N)ccc21 (stereo unspecified)		
6.12	5.51	8.10	80	27	2	8.30	Cn1cncc1CN1CC(N(CC(=O)NC(C)(C)C)S(=O)(=O)c2nccn2C)Cc2cc(C#N)ccc21 (stereo unspecified)		
7.26	7.70		100	95	34	8.47	Cc1ccccc1CN(C1Cc2cc(C#N)ccc2N(Cc2cncn2C)C1)S(=O)(=O)c1cn(C)cn1 (stereo unspecified)		
< 5.30	< 5.30	< 7.30					Cn1cnc(C(=O)N(CC(=O)OC(C)(C)C)C2Cc3cc(C#N)ccc3N(Cc3cncn3C)C2)c1 (stereo unspecified)		
5.52	5.35		69	9	0	6.00	Cn1cnc(S(=O)(=O)N(Cc2ccc3ccccc3c2Br)C2Cc3cc(C#N)ccc3N(Cc3cncn3C)C2)c1 (stereo unspecified)		
< 5.30	< 5.30		65	6	0	6.98	Cn1cnc(S(=O)(=O)N(CC2CCNCC2)C2Cc3cc(C#N)ccc3N(Cc3cncn3C)C2)c1 (stereo unspecified)		
7.17	7.19	9.19	98	60	95		CCNC(=O)N1CCC(CN(C2Cc3cc(C#N)ccc3N(Cc3cncn3C)C2)S(=O)(=O)c2ccccn2)CC1 (stereo unspecified)		
			55	13		6.36	Cn1cncc1CN1CC(N(Cc2ccc3ccccc3c2Br)S(=O)(=O)c2ccccn2)Cc2cc(C#N)ccc21 (stereo unspecified)		
< 5.30	5.30	7.38	71	33	30		Cn1cncc1CN1CC(N(CC(=O)NC(C)(C)C)S(=O)(=O)c2ccc(F)cc2)Cc2cc(C#N)ccc21 (stereo unspecified)		

pEC50 (Plasmodium falciparum [1]; Plasmodium falciparum, 3D7)	pEC50 (Plasmodium falciparum [2]; Plasmodium falciparum, K1)	pIC50 [3]	inhibition (Plasmodium falciparum [4]) [%]	inhibition (Plasmodium falciparum [5]) [%]	inhibition (Plasmodium falciparum [6]) [%]	pIC50 [7]	Structure (SMILES)	pEC50 (Plasmodium falciparum [1])	pEC50 (Plasmodium falciparum [2])
< 5.30	< 5.30		66	19	0	8.32	Cn1cnc(S(=O)(=O)N(Cc2ccc(C(=O)O)cc2)C2Cc3cc(C#N)ccc3N(Cc3cncn3C)C2)c1 (stereo unspecified)		
7.10	6.16	8.52	95	12	63	8.19	CCCC(=O)N1CCC(CN(C2Cc3cc(C#N)ccc3N(Cc3cncn3C)C2)S(=O)(=O)c2ccccn2)CC1 (stereo unspecified)		
5.52	5.52		53	4		8.00	Cn1cncc1CN1CC(N(Cc2cc3nsnc3cc2Cl)S(=O)(=O)c2ccccn2)Cc2cc(C#N)ccc21 (stereo unspecified)		
7.43	7.02	8.62	94	29	65		CC(=O)N1CCC(CN(C2Cc3cc(C#N)ccc3N(Cc3cncn3C)C2)S(=O)(=O)c2ccccn2)CC1 (stereo unspecified)		
7.77	8.00		99	96	74	8.77	Cn1cncc1CN1CC(N(CCn2cccc2)S(=O)(=O)c2ccccn2)Cc2cc(C#N)ccc21 (stereo unspecified)		
7.12	7.30		99	92	25	8.12	COCCCN(C1Cc2cc(C#N)ccc2N(Cc2cncn2C)C1)S(=O)(=O)c1cn(C)cn1 (stereo unspecified)		
7.21	7.30	9.05	99	45	93		Cn1cncc1CN1CC(N(CC2CCN(S(C)(=O)=O)CC2)S(=O)(=O)c2ccccn2)Cc2cc(C#N)ccc21 (stereo unspecified)		
7.70	7.12	9.22	96	36	88	8.11	Cn1cncc1CN1CC(N(CC2CCN(C(=O)CC(C)(C)C)CC2)S(=O)(=O)c2ccccn2)Cc2cc(C#N)ccc21 (stereo unspecified)		
7.32	7.12	8.92	99	17	76		Cn1cncc1CN1CC(N(CC2CCN(C(=O)C(C)(C)C)CC2)S(=O)(=O)c2ccccn2)Cc2cc(C#N)ccc21 (stereo unspecified)		
7.94	8.00	9.12	100	39	94		Cn1cncc1CN1CC(N(CC2CCN(C(=O)C3CC3)CC2)S(=O)(=O)c2ccccn2)Cc2cc(C#N)ccc21 (stereo unspecified)		
7.80	7.60	9.10	99	20	82		CCC(=O)N1CCC(CN(C2Cc3cc(C#N)ccc3N(Cc3cncn3C)C2)S(=O)(=O)c2ccccn2)CC1 (stereo unspecified)		
7.35	7.25		100	93	42	8.52	Cc1onc(-c2ccccc2)c1CN(C1Cc2cc(C#N)ccc2N(Cc2cncn2C)C1)S(=O)(=O)c1ccccn1 (stereo unspecified)		
< 5.30	< 5.30	< 7.30					Cn1cncc1CN1CC(N(CC(=O)OC(C)(C)C)C(=O)c2ccccc2)Cc2cc(C#N)ccc21 (stereo unspecified)		
7.38	7.42	9.30	98	98	56	8.59	Cn1cnc(S(=O)(=O)N(Cc2ccc(-n3cccn3)cc2)C2Cc3cc(C#N)ccc3N(Cc3cncn3C)C2)c1 (stereo unspecified)		
7.37	7.26	8.70	98	30	77		Cn1cncc1CN1CC(N(CC2CCN(C(=O)CC(F)(F)F)CC2)S(=O)(=O)c2ccccn2)Cc2cc(C#N)ccc21 (stereo unspecified)		

Structure (SMILES)	pEC50 (Plasmodium falciparum [1]; Plasmodium falciparum, 3D7)	pEC50 (Plasmodium falciparum [2]; Plasmodium falciparum, K1)	pIC50 [3]	inhibition (Plasmodium falciparum [4]) [%]	inhibition (Plasmodium falciparum [5]) [%]	inhibition (Plasmodium falciparum [6]) [%]	pIC50 [7]	pEC50 (Plasmodium falciparum [1])	pEC50 (Plasmodium falciparum [2])
CC(C)COC(=O)N1CCC(CN(C2Cc3cc(C#N)ccc3N(Cc3cncn3C)C2)S(=O)(=O)c2ccccn2)CC1 (stereo unspecified)	7.21	7.21	8.85	100	12	88	7.60		
COC(=O)N1CCC(CN(C2Cc3cc(C#N)ccc3N(Cc3cncn3C)C2)S(=O)(=O)c2ccccn2)CC1 (stereo unspecified) [listing 1 of 3 here]			9.54					7.96	7.89
CCOC(=O)N1CCC(CN(C2Cc3cc(C#N)ccc3N(Cc3cncn3C)C2)S(=O)(=O)c2ccccn2)CC1 (stereo unspecified)	7.26	7.40	9.30	100	46	95	8.26		
COC(=O)N1CCC(CN(C2Cc3cc(C#N)ccc3N(Cc3cncn3C)C2)S(=O)(=O)c2ccccn2)CC1 (stereo unspecified) [listing 2 of 3 here]			9.24					7.80	7.82
COC(=O)N1CCC(CN(C2Cc3cc(C#N)ccc3N(Cc3cncn3C)C2)S(=O)(=O)c2ccccn2)CC1 (stereo unspecified) [listing 3 of 3 here]			8.57					7.02	7.12
Cn1cncc1CN1CC(N(CC2CCN(C(=O)OC(C)(C)C)CC2)S(=O)(=O)c2ccccn2)Cc2cc(C#N)ccc21 (stereo unspecified)		6.74		100	89	19	8.15		
